Results taken from article PMC6753935 (Journal of Clinical and Translational Science, 2019).
Where two headings read alike, the source gives them in different places.

Legend:
[1] = system: platelets in platelet-rich plasma (PRP); assay: ADP-induced platelet aggregation in PRP from NHPs dosed with RUC-4 IM; format: in vivo, cynomolgus monkey (Macaca fascicularis)
Procedure, shortened: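 Six adult male monkeys (3.6–4.8 y; two per dose) got a single unsedated IM injection (0.064 ml/kg) at 1, 1.93 or 3.86 mg/kg. Citrated blood was drawn pre-dose and at 30, 120 and 270 min, plus ~27 h at the top dose. PRP was adjusted to 3 × 10^5/μl with PPP. Light-transmission aggregation at 37°C with stirring, 5 µM ADP. Percent inhibition of the initial slope versus untreated sample.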

[2] = system: platelets in platelet-rich plasma (PRP); assay: Light transmission platelet aggregation, RUC-4 IC50 in NHP PRP; format: cell-based, cynomolgus monkey (Macaca fascicularis); settings: read-out: RUC-4 IC50 for platelet aggregation in NHP, mean ± SD; 5 µM ADP, citrated PRP, initial slope, 4 animals
[3] = Pharmacokinetics: RUC-4 whole blood concentrations after IM, SC; format: in vivo, cynomolgus monkey (Macaca fascicularis); settings: for Bioavailability: compared to IV
Procedure, shortened: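 Six male monkeys (two per dose: 1, 1.93, 3.86 mg/kg) received single IV, IM or SC injections (0.064 ml/kg; SC into the abdomen). Repeat arms spanned ~6 months with washout. Blood was sampled pre-dose and at 5–270 min, plus 1 min post-IV. Whole-blood levels measured by LC-MS/MS (HILIC; quadratic curve 5–5000 ng/ml). Non-compartmental analysis; bioavailability relative to IV.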

[4] = Clinical pathology: complete blood counts; format: in vivo, cynomolgus monkey (Macaca fascicularis); settings: arms 1, 2 and 5
Procedure, shortened: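 Same six male monkeys, dosed IM, IV or SC across five arms. EDTA blood for complete counts was drawn pre-dose and at 30, 120 and 270 min post-dose in arms 1–2. Sampling was pre-dose and 15 min in arm 3, 45 min in arm 4, and 120 min in arm 5. Hematocrit and platelet count were recorded.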

[5] = system: human platelets in platelet-rich plasma (PRP); assay: In vitro platelet aggregation in PRP of healthy human volunteers; format: cell-based
Procedure, shortened: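 Healthy donors' venous blood was anticoagulated with citrate (0.38% final), PPACK (0.1 or 0.3 mM final) or heparin (15.8 USP U/ml). PRP was spun at 650 × g for 4 min at room temperature. Aspirin 0.83 mM final for 10 min, then test compound (0.01–3 µM final) for 20 min. Aggregation induced by arachidonic acid 1.5 mM or ADP 5 µM. IC50 from initial-slope inhibition by Hill-equation fit.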

αIIbβ3 = αIIbβ3 (Homo sapiens, UniProt P05106+P08514); format: cell-based; settings: five donors, p < 0.0001
Sequence of αIIbβ3 (P08514 32-887 limits assumed): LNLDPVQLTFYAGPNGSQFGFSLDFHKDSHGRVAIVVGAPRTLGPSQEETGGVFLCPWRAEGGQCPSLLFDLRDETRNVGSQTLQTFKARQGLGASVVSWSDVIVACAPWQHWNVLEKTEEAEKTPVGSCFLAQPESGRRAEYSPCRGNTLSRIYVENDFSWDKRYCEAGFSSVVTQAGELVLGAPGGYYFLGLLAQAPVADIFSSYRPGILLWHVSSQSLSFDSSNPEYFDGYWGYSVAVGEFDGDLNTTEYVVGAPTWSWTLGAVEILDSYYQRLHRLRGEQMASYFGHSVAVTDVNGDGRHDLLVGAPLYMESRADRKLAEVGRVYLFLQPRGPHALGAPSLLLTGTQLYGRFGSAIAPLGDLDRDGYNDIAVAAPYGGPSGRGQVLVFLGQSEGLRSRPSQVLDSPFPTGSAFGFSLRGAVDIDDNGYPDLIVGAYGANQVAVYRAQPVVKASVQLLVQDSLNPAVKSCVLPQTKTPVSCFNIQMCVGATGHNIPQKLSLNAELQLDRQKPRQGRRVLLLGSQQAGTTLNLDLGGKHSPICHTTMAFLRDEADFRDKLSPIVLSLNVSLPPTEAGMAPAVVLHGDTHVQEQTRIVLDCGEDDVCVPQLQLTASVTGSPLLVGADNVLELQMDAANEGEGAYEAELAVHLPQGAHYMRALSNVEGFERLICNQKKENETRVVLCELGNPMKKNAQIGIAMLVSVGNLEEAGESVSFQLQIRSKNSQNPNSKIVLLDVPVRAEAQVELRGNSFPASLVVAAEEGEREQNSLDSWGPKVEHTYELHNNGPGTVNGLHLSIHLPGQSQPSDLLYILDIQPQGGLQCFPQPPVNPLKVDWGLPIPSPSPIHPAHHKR
Sequence of αIIbβ3 (P08514 891-1039 partner limits assumed): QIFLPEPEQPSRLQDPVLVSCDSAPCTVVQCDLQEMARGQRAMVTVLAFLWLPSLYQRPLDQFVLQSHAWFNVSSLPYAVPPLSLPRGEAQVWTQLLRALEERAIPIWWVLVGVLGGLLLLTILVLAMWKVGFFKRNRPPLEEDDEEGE
Sequence of αIIbβ3 (P05106 27-788): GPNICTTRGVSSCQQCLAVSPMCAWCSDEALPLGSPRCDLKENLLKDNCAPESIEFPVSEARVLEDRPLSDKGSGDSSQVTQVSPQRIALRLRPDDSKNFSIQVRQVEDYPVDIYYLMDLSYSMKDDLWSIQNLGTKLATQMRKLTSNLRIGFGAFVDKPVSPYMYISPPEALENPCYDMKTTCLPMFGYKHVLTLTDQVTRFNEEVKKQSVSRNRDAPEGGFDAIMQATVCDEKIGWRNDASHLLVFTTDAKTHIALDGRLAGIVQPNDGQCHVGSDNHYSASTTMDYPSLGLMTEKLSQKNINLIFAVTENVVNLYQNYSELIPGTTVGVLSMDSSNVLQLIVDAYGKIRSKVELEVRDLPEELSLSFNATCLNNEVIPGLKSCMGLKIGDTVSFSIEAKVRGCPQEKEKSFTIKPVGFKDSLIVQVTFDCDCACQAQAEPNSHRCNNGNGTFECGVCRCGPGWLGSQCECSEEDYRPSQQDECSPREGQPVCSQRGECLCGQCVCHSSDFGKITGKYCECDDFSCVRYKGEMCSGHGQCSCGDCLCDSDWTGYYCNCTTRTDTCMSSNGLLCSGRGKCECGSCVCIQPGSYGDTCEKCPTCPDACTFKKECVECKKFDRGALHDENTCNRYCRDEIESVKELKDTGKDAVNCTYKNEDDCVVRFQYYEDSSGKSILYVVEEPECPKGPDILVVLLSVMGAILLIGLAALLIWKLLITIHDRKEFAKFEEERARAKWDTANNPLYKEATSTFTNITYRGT

With `NCC(=O)Nc1cncc(-c2nn3c(=O)cc(N4CCNCC4)nc3s2)c1` [RUC-4] the “Average inhibition of the initial slope of platelet aggregation in the two animals tested” value ([1]; IM 1.00 mg/kg, 30 minutes) was “b (Values of whole blood RUC-4 levels corresponding to an average of >80% inhibition of the initial slope of platelet aggregation in the two animals tested.)”, the “Average inhibition of the initial slope of platelet aggregation in the two animals tested” value ([1]; IM 1.00 mg/kg, 120 minutes) was “c (Values of whole blood RUC-4 levels corresponding to an average of 0%–80% inhibition of the initial slope of platelet aggregation in the two animals tested.)” and the “Average inhibition of the initial slope of platelet aggregation in the two animals tested” value ([1]; IM 1.00 mg/kg, 270 minutes) was “c (Values of whole blood RUC-4 levels corresponding to an average of 0%–80% inhibition of the initial slope of platelet aggregation in the two animals tested.)”. The “Average inhibition of the initial slope of platelet aggregation in the two animals tested” value ([1]; IM 1.93 mg/kg, 30 minutes) was “b (Values of whole blood RUC-4 levels corresponding to an average of >80% inhibition of the initial slope of platelet aggregation in the two animals tested.)”, the “Average inhibition of the initial slope of platelet aggregation in the two animals tested” value ([1]; IM 1.93 mg/kg, 120 minutes) was “b (Values of whole blood RUC-4 levels corresponding to an average of >80% inhibition of the initial slope of platelet aggregation in the two animals tested.)” and the “Average inhibition of the initial slope of platelet aggregation in the two animals tested” value ([1]; IM 1.93 mg/kg, 270 minutes) was “c (Values of whole blood RUC-4 levels corresponding to an average of 0%–80% inhibition of the initial slope of platelet aggregation in the two animals tested.)”. The “Average inhibition of the initial slope of platelet aggregation in the two animals tested” value ([1]; IM 3.86 mg/kg, 30 minutes) was “b (Values of whole blood RUC-4 levels corresponding to an average of >80% inhibition of the initial slope of platelet aggregation in the two animals tested.)”, the “Average inhibition of the initial slope of platelet aggregation in the two animals tested” value ([1]; IM 3.86 mg/kg, 120 minutes) was “b (Values of whole blood RUC-4 levels corresponding to an average of >80% inhibition of the initial slope of platelet aggregation in the two animals tested.)” and the “Average inhibition of the initial slope of platelet aggregation in the two animals tested” value ([1]; IM 3.86 mg/kg, 270 minutes) was “c (Values of whole blood RUC-4 levels corresponding to an average of 0%–80% inhibition of the initial slope of platelet aggregation in the two animals tested.)”. The “Inhibition of the initial slope of aggregation in response to ADP” value ([1]; IM, all samples with whole blood RUC-4 concentration ≥ ~8 nM) was over 80%, the “Inhibition of the initial slope of ADP-induced aggregation” value ([1]; IM, all three doses (1.0, 1.93, 3.86 mg/kg), 30 minutes post-dosing) was over 80% and the IC50 [2] was 807 ± 231 nM. For the same molecule, the “Time to peak level” value ([3]; 1.0 mg/kg SC) was 15 min, the “Time to peak blood levels” value ([3]; IM) was at most 5 min and the T1/2 ([3]; IM 1.00 mg/kg) was 16.8 min. For the same molecule, the Whole blood level ([3]; IM 1.00 mg/kg, 5 minutes) was 3.415 µM, the Whole blood level ([3]; IM 1.00 mg/kg, 15 minutes) was 2.118 µM and the Whole blood level ([3]; IM 1.00 mg/kg, 30 minutes) was 0.164 µM. The Whole blood level ([3]; IM 1.00 mg/kg, 45 minutes) was 0.236 µM, the Whole blood level ([3]; IM 1.00 mg/kg, 120 minutes) was under 0.008 µM and the Whole blood level ([3]; IM 1.00 mg/kg, 270 minutes) was under 0.007 µM. The Bioavailability ([3]; IM 1.00 mg/kg) was 1.2, the T1/2 ([3]; IM 1.93 mg/kg) was 16.8 min and the Whole blood level ([3]; IM 1.93 mg/kg, 5 minutes) was 3.796 µM. It also gave a Whole blood level ([3]; IM 1.93 mg/kg, 15 minutes) of 3.692 µM, a Whole blood level ([3]; IM 1.93 mg/kg, 30 minutes) of 0.297 µM and a Whole blood level ([3]; IM 1.93 mg/kg, 45 minutes) of 0.333 µM. It also gave a Whole blood level ([3]; IM 1.93 mg/kg, 120 minutes) of 0.008 µM, a Whole blood level ([3]; IM 1.93 mg/kg, 270 minutes) of under 0.007 µM and a Bioavailability ([3]; IM 1.93 mg/kg) of 0.80. For the same molecule, the T1/2 ([3]; IM 3.86 mg/kg) was 31.8 min, the Whole blood level ([3]; IM 3.86 mg/kg, 5 minutes) was 16.009 µM and the Whole blood level ([3]; IM 3.86 mg/kg, 15 minutes) was 8.783 µM. The Whole blood level ([3]; IM 3.86 mg/kg, 30 minutes) was 0.837 µM, the Whole blood level ([3]; IM 3.86 mg/kg, 45 minutes) was 0.952 µM and the Whole blood level ([3]; IM 3.86 mg/kg, 120 minutes) was 0.016 µM. The Whole blood level ([3]; IM 3.86 mg/kg, 270 minutes) was under 0.007 µM, the Bioavailability ([3]; IM 3.86 mg/kg) was 0.88 and the “Time to peak levels” value ([3]; IM and SC, all doses except 1.0 mg/kg SC) was at most 5 min. For the same molecule, the “Time to peak blood levels” value ([3]; SC) was at most 5 min, the T1/2 ([3]; SC 1.00 mg/kg) was 33.6 min and the Whole blood level ([3]; SC 1.00 mg/kg, 5 minutes) was 0.746 µM. It also gave a Whole blood level ([3]; SC 1.00 mg/kg, 15 minutes) of 0.819 µM, a Whole blood level ([3]; SC 1.00 mg/kg, 30 minutes) of 0.497 µM and a Whole blood level ([3]; SC 1.00 mg/kg, 45 minutes) of 0.241 µM. The Whole blood level ([3]; SC 1.00 mg/kg, 120 minutes) was 0.077 µM, the Bioavailability ([3]; SC 1.00 mg/kg) was 0.55 and the T1/2 ([3]; SC 1.93 mg/kg) was 24.6 min. It also gave a Whole blood level ([3]; SC 1.93 mg/kg, 5 minutes) of 3.445 µM, a Whole blood level ([3]; SC 1.93 mg/kg, 15 minutes) of 3.056 µM and a Whole blood level ([3]; SC 1.93 mg/kg, 30 minutes) of 1.295 µM. For the same molecule, the Whole blood level ([3]; SC 1.93 mg/kg, 45 minutes) was 0.551 µM, the Whole blood level ([3]; SC 1.93 mg/kg, 120 minutes) was 0.104 µM and the Bioavailability ([3]; SC 1.93 mg/kg) was 0.78. The T1/2 ([3]; SC 3.86 mg/kg) was 23.4 min, the Whole blood level ([3]; SC 3.86 mg/kg, 5 minutes) was 6.036 µM and the Whole blood level ([3]; SC 3.86 mg/kg, 15 minutes) was 5.310 µM. The Whole blood level ([3]; SC 3.86 mg/kg, 30 minutes) was 3.523 µM, the Whole blood level ([3]; SC 3.86 mg/kg, 45 minutes) was 1.098 µM and the Whole blood level ([3]; SC 3.86 mg/kg, 120 minutes) was 0.225 µM. For the same molecule, the Bioavailability ([3]; SC 3.86 mg/kg) was 0.60, the “Reductions in hematocrit, assessment” value [4] was “considered consistent with the blood drawing from the animals” and the “Platelet counts, trend” value ([4]; possible exception animal 4 at 1.93 mg/kg IM) was “did not demonstrate obvious drug-related trends by dose or time after administration”. The “Difference in RUC-4 IC50, citrate versus heparin and PPACK” value ([5]; lower IC50 in PRP from citrate-anticoagulated blood) was “approximately twofold”, the IC50 ([5]; read-out: RUC-4 IC50, 20 µM TRAP, blood anticoagulated with PPACK (0.3 mM), n = 4) was 122 ± 17 nM and the IC50 ([5]; read-out: RUC-4 IC50, 20 µM TRAP, blood anticoagulated with heparin (15.8 U/ml), n = 4) was 111 ± 7 nM. It also gave an IC50 ([5]; read-out: RUC-4 IC50, 20 µM TRAP, blood anticoagulated with sodium citrate (0.38%), n = 4) of 66 ± 25 nM, an IC50 ([5]; read-out: RUC-4 IC50, ADP 20 µM, blood anticoagulated with PPACK (0.1 mM), n = 5) of 102 ± 22 nM and an IC50 ([5]; read-out: RUC-4 IC50, ADP 20 µM, blood anticoagulated with sodium citrate (0.38%), n = 5) of 54 ± 13 nM. For the same molecule, the IC50 ([5]; read-out: RUC-4 IC50, ADP (5 µM), aspirin (0.83 mM), mean of 5 patients) was 37 nM, the IC50 ([5]; read-out: RUC-4 IC50, ADP (5 µM), aspirin (0.83 mM), patient 1) was 41 nM and the IC50 ([5]; read-out: RUC-4 IC50, ADP (5 µM), aspirin (0.83 mM), patient 2) was 33 nM. For the same molecule, the IC50 ([5]; read-out: RUC-4 IC50, ADP (5 µM), aspirin (0.83 mM), patient 3) was 32 nM, the IC50 ([5]; read-out: RUC-4 IC50, ADP (5 µM), aspirin (0.83 mM), patient 4) was 43 nM and the IC50 ([5]; read-out: RUC-4 IC50, ADP (5 µM), aspirin (0.83 mM), patient 5) was 37 nM. For the same molecule, the IC50 ([5]; read-out: RUC-4 IC50, ADP (5 µM), vehicle, mean of 5 patients) was 40 nM, the IC50 ([5]; read-out: RUC-4 IC50, ADP (5 µM), vehicle, patient 1) was 52 nM and the IC50 ([5]; read-out: RUC-4 IC50, ADP (5 µM), vehicle, patient 2) was 38 nM. For the same molecule, the IC50 ([5]; read-out: RUC-4 IC50, ADP (5 µM), vehicle, patient 3) was 34 nM, the IC50 ([5]; read-out: RUC-4 IC50, ADP (5 µM), vehicle, patient 4) was 47 nM and the IC50 ([5]; read-out: RUC-4 IC50, ADP (5 µM), vehicle, patient 5) was 31 nM. The IC50 ([5]; read-out: RUC-4 IC50, arachidonic acid (1.5 mM), vehicle, mean of 5 patients) was 61 nM, the IC50 ([5]; read-out: RUC-4 IC50, arachidonic acid (1.5 mM), vehicle, patient 1) was 67 nM and the IC50 ([5]; read-out: RUC-4 IC50, arachidonic acid (1.5 mM), vehicle, patient 2) was 52 nM. It also gave an IC50 ([5]; read-out: RUC-4 IC50, arachidonic acid (1.5 mM), vehicle, patient 3) of 41 nM, an IC50 ([5]; read-out: RUC-4 IC50, arachidonic acid (1.5 mM), vehicle, patient 4) of 72 nM and an IC50 ([5]; read-out: RUC-4 IC50, arachidonic acid (1.5 mM), vehicle, patient 5) of 71 nM. The IC50 ([5]; read-out: RUC-4 IC50 for ADP-induced aggregation, ADP 5 µM, aspirin-treated platelets (0.83 mM), citrated PRP) was 37 ± 5 nM, the Clinical observations (IM, similar at all doses, all animals) was “some minor bruising and red, raised areas limited to site of injection (thigh) or venipuncture” and the Clinical observations (IV 1.93 mg/kg, one animal in arm 2) was “minor nose and gingival bleeding”. The Clinical observations (IV 3.86 mg/kg, one animal in arm 2 and both animals in arm 3) was “vomited immediately after the IV injection”, the Clinical findings (SC, resolved by ~24 hours post-dose) was “red discoloration of the skin at the venipuncture and administration sites and bruising at sites of injection and inguinal areas” and the Tolerability (all doses, IM, IV, SC) was “well tolerated”. The “Average correlation between inhibition of platelet aggregation and inhibition of PAC-1 binding” value (αIIbβ3) was 0.96.
